The values below come from PubChem BioAssay.

Activity calls are given as the source filed them.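 The calls were made as follows, unless noted: active = viability at or below 10% of carrier control in both of two separate runs; inconclusive = viability at or below 10% in only one of the two runs; inactive = the rest.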

The nature of assay [1]: Her2 expression decrease, cell viability multiplex – SKBR3 breast tumor cells, AlphaScreen, ATP viability, primary screen (AID 461;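 active = Her2 level under about 52% in both replicate screens, with viability over 70% of control, limit read from the data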;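 as to Her2 level: lower value means less Her2 protein in the cells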;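 as to viability: percent of carrier control wells set as 100% viability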). As to conditions: SKBR3 Her2 protein level, 18-24 h, measured here: SKBR3 viability, ATP luminescence, at 10 µM.
Assay [2] addresses Receptor tyrosine-protein kinase erbB-2 (Homo sapiens) (UniProt P04626). The description is as above. The conditions noted are these: 18-24 h, at 10 µM, stronger effect = lower value.
The nature of assay [3]: reduced viability of SK-BR-3 breast cancer cells – cell-based, 24 h, human, pilot screen (AID 572).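 Also: compound exposure lasted between 18 and 24 h rather than exactly 24 h; 100% = carrier-treated control wells.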 The conditions noted are these: SK-BR-3 viability, CellTiter-Glo luminescence, at 10 µM, stronger effect = lower value. (In general: ATP-based viability assays read luminescence as a measure of living cells.)
Assay [4] is described as follows: HUVEC growth inhibition – cell-based, human, primary screen (AID 575;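 active = viability at or below 30% in both replicate assays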;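 also: 100% = median of untreated cell wells with 0.1% DMSO on each plate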). As to conditions: HUVEC proliferation, CellTiter-Glo luminescence, 72 h; at 10 µM; stronger effect = lower value. A digest of the protocol:
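Test system: primary human umbilical vein endothelial cells. Quantity: 1250 cells/well. Compound: single 10 µM dose, 0.1% DMSO, from 5x medium stock. Timing: 72 h treatment at 37 °C. Detection: ATP-based CellTiter-Glo luminescent read. Benchmarks: vehicle and MePR control wells. Format: 384-well plates coated with collagen.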

Assay [5] in a line: H69AR cell proliferation blockers – human, duplicate replicates, primary screen (AID 580;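 active = viability at or under a set limit in both replicates, limit being median viability minus 3 SD, cut at about 48% in these data, passing the limit was not always enough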;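 also: 100% = mean luminescence of untreated wells and 0% = no signal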). As to conditions: H69AR lung tumor cells viability, ATP luminescence, 72 h; at 10 µM; stronger effect = lower value.
Assay [6] can be described thus: MRP1 drug-resistance reversers in H69AR cells – cell-based, doxorubicin co-treatment, pilot screen (AID 601;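 active = viability loss from added drug above about 55%, and viability with drug at most 40%, in both replicates, limit read from the data, passing the limit was not always enough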). As to conditions: CellTiter-Glo, 72 h, at 10 µM; for differential viability (reversal): stronger effect = higher value.
The nature of assay [7]: yeast transport mutant growth inhibition pilot in 384-well plates, post-Golgi transport modulator project (AID 636; in the data active = inhibition above about 31%). The conditions noted are these: absorbance 615 nm, about 18 h, stronger effect = higher value.
Assay [8] in a line: growth suppression of yeast trafficking mutant, preliminary HTS, modulators of trafficking downstream of Golgi apparatus project, 1536-format plate, OD 615 nm (AID 637; in the data active = inhibition above about 30%). The conditions noted are these: yeast transport mutant growth, absorbance 615 nm, 18 h; stronger effect = higher value.
The mark [9] stands for this setting: H69AR cells + 2 uM doxorubicin, measured here: viability with 2 uM doxorubicin, stronger effect = lower value.
Setting [10] is: H69AR cells, compound alone cytotoxicity.

Receptor tyrosine-protein kinase erbB-2 (Homo sapiens), sequence (P04626 whole entry, looked up): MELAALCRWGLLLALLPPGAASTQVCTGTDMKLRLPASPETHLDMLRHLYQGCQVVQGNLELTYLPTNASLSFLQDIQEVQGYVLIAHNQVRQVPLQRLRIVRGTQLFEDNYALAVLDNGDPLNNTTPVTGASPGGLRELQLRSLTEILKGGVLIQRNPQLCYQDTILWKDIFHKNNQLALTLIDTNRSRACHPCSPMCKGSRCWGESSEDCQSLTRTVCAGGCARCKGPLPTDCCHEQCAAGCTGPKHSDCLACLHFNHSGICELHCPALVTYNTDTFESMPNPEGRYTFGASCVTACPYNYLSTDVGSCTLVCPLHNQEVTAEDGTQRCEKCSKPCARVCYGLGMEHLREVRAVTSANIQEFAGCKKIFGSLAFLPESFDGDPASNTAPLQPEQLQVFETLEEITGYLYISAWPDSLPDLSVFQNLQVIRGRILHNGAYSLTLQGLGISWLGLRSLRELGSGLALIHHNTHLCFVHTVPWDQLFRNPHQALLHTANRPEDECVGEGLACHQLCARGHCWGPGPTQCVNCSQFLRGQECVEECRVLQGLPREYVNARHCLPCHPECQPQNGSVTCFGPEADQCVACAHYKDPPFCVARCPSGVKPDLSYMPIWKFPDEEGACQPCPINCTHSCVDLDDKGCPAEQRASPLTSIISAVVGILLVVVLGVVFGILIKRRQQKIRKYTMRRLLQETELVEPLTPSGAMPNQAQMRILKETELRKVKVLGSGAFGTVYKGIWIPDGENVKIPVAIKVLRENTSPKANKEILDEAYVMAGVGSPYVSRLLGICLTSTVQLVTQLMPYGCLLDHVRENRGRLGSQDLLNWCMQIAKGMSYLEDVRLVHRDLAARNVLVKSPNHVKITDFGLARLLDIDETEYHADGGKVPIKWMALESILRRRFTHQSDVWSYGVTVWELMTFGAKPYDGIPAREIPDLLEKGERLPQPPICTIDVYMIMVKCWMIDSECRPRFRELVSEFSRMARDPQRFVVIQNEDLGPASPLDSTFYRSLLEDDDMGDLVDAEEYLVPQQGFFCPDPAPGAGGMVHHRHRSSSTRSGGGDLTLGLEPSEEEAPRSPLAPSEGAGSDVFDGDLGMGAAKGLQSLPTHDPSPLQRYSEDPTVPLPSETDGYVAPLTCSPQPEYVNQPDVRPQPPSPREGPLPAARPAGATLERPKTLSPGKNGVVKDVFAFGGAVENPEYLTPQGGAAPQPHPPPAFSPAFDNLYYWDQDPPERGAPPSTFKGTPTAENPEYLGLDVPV

By viability is commonly meant a read-out of living cells in per cent, often relative to untreated cells. In general, inhibition refers to the change of the read-out against control, counted positive when it falls. Turning to `COCCn1nnnc1CN(CCCN1CCOCC1)Cc1cc2c(C)ccc(C)c2[nH]c1=O`, the viability in assay [1] is 85%; in assay [3] it was 85% (inactive); in assay [4], 98.5% (inactive); in assay [5], 68.7% (inactive); in assay [6] (setting [9]) it was 74.1%; in assay [6] (setting [10]), 68.7%. In addition, the Her2 level in assay [2] is 124% (inactive). Moreover, in assay [6] (H69AR cells + 2 uM doxorubicin), the differential viability (reversal) is -5.44% (inactive). The inhibition in assay [7] was 4.55% (inactive); in assay [8], -7.33% (inactive).
For `O=C(CN(C(=O)CCNC(=O)c1ccco1)c1ccccc1)NC1CCCC1`, the viability is 93% in assay [1]; 93% (inactive) in assay [3]; 103% (inactive) in assay [4]; 93.5% (inactive) in assay [5]; 98.9% in assay [6] (setting [9]); 93.5% in assay [6] (setting [10]). The Her2 level in assay [2] is 112% (inactive). Further, in assay [6] (H69AR cells + 2 uM doxorubicin), the differential viability (reversal) is -5.44% (inactive). The inhibition in assay [7] was 2.53% (inactive); in assay [8], 33.5% (active).
Regarding `NC(=O)c1nsnc1-c1ccccc1O`, the viability is 105% in assay [1]; 105% (inactive) in assay [3]; 99.9% (inactive) in assay [4]; 90.2% (inactive) in assay [5]; 97.2% in assay [6] (setting [9]); 90.2% in assay [6] (setting [10]). The Her2 level in assay [2] was 124% (inactive). Further, the differential viability (reversal) in assay [6] (H69AR cells + 2 uM doxorubicin) was -6.96% (inactive). Also, the inhibition in assay [7] is 2.24% (inactive); in assay [8] it was 16.8% (inactive).
Turning to `COCCCNC(=O)CCc1nc(-c2ccccc2Cl)no1`, the viability was 102% in assay [1]; 102% (inactive) in assay [3]; 103% (inactive) in assay [4]; 93.3% (inactive) in assay [5]; 94.1% in assay [6] (setting [9]); 93.3% in assay [6] (setting [10]). Moreover, in assay [2], the Her2 level was 95% (inactive). Also, in assay [6] (H69AR cells + 2 uM doxorubicin), the differential viability (reversal) was -0.855% (inactive). Also, the values for the inhibition in assay [7] and in assay [8] were 0.39% (inactive) and 6.39% (inactive), respectively.
For the compound `COCCNC(=O)CN(C)S(=O)(=O)c1ccc2c(c1)OCCO2`, the viability in assay [1] is 107%; in assay [3], 107% (inactive); in assay [4], 104% (inactive); in assay [5], 100% (inactive); in assay [6] (setting [9]), 88.2%; in assay [6] (setting [10]) it was 100%. For the same compound, the Her2 level in assay [2] is 102% (inactive). For the same compound, the differential viability (reversal) in assay [6] (H69AR cells + 2 uM doxorubicin) is 12% (inactive). The inhibition was -4.8% (inactive) in assay [7] and -2.26% (inactive) in assay [8].
Consider `COc1cc(C2C(C#N)=C(N)OC3=C2C(=O)CC(C)(C)C3)ccc1OC(=O)N1CCOCC1` (stereo not given), for which the viability in assay [1] is 84.5%; in assay [3] it was 84.5% (inactive); in assay [4], 97.6% (inactive); in assay [5], 98.8% (inactive); in assay [6] (setting [9]), 94.2%; in assay [6] (setting [10]), 98.8%. Moreover, the Her2 level in assay [2] was 94.5% (inactive). For the same compound, the differential viability (reversal) in assay [6] (H69AR cells + 2 uM doxorubicin) was 4.58% (inactive). In addition, the figures for the inhibition in assay [7] and in assay [8] were 1.49% (inactive) and -7.54% (inactive), respectively.
Consider `CCOC(=O)C1CCN(c2c(NCCCN(CC)c3ccccc3)c(=O)c2=O)CC1`, for which the viability was 83.5% in assay [1]; 83.5% (inactive) in assay [3]; 91.9% (inactive) in assay [4]; 81.1% (inactive) in assay [5]; 72.9% in assay [6] (setting [9]); 81.1% in assay [6] (setting [10]). In addition, the Her2 level in assay [2] is 86.5% (inactive). Besides, the differential viability (reversal) in assay [6] (H69AR cells + 2 uM doxorubicin) was 8.21% (inactive). The inhibition in assay [7] was -1.18% (inactive); in assay [8], 0.18% (inactive).
On to `O=c1cc(CN2CCN(c3ccc(F)cc3)CC2)nc2sccn12`, for which the viability in assay [1] is 85%; in assay [3] it was 85% (inactive); in assay [4], 87.9% (inactive); in assay [5] it was 87.2% (inactive); in assay [6] (setting [9]) it was 92.1%; in assay [6] (setting [10]) it was 87.2%. The Her2 level in assay [2] is 118% (inactive). Besides, in assay [6] (H69AR cells + 2 uM doxorubicin), the differential viability (reversal) was -4.83% (inactive). Also, the inhibition is 5.45% (inactive) in assay [7] and -14.2% (inactive) in assay [8].
Turning to `CCC(=O)c1ccc(OCC(O)CN2CCN(S(=O)(=O)N3CCCCC3)CC2)cc1` (stereo not given), the viability in assay [1] was 91%; in assay [3] it was 91% (inactive); in assay [4], 105% (inactive); in assay [5], 110% (inactive); in assay [6] (setting [9]) it was 92.2%; in assay [6] (setting [10]) it was 110%. In assay [2], the Her2 level is 82% (inactive). For the same compound, in assay [6] (H69AR cells + 2 uM doxorubicin), the differential viability (reversal) was 18.1% (inactive). For the same compound, the inhibition in assay [7] was -3.33% (inactive); in assay [8], 3.44% (inactive).
As to `CCOC(=O)Nc1c(C(=O)OC)[nH]c2cccc(OC)c12`, the viability is 76% in assay [1]; 76% (inactive) in assay [3]; 106% (inactive) in assay [4]; 104% (inactive) in assay [5]; 91% in assay [6] (setting [9]); 104% in assay [6] (setting [10]). In addition, the Her2 level in assay [2] is 112% (inactive). Besides, in assay [6] (H69AR cells + 2 uM doxorubicin), the differential viability (reversal) was 13% (inactive). Further, the results for the inhibition in assay [7] and in assay [8] were 3.03% (inactive) and 9.52% (inactive), respectively.
As for `O=C(CN1C(=O)c2cccc3cccc1c23)NCC1CCCO1` (stereo not given), the viability was 104% in assay [1]; 104% (inactive) in assay [3]; 98.8% (inactive) in assay [4]; 96.5% (inactive) in assay [5]; 94.7% in assay [6] (setting [9]); 96.5% in assay [6] (setting [10]). Also, in assay [2], the Her2 level was 116% (inactive). The differential viability (reversal) in assay [6] (H69AR cells + 2 uM doxorubicin) was 1.85% (inactive). The inhibition in assay [7] is 1.05% (inactive); in assay [8] it was 1.97% (inactive).
Turning to `Cc1cnc(NC(=O)CSc2nc3ccccc3c(=O)[nH]2)s1`, the viability in assay [1] was 89.5%; in assay [3], 89.5% (inactive); in assay [4], 76.5% (inactive); in assay [5], 93.3% (inactive); in assay [6] (setting [9]) it was 82.5%; in assay [6] (setting [10]), 93.3%. The Her2 level in assay [2] is 93.5% (inactive). The differential viability (reversal) in assay [6] (H69AR cells + 2 uM doxorubicin) is 10.8% (inactive). In addition, the figures for the inhibition in assay [7] and in assay [8] were -3.07% (inactive) and -6.19% (inactive), respectively.
Regarding `COc1ccc(C2=NO[C@@H]3C(=O)N(c4ccc5c(c4)OCCO5)C(=O)[C@H]23)cc1OC`, the viability in assay [1] was 85%; in assay [3] it was 85% (inactive); in assay [4], 81.7% (inactive); in assay [5], 80.3% (inactive); in assay [6] (setting [9]), 87.1%; in assay [6] (setting [10]), 80.3%. The Her2 level in assay [2] is 112% (inactive). Further, the differential viability (reversal) in assay [6] (H69AR cells + 2 uM doxorubicin) was -6.85% (inactive). In addition, the inhibition in assay [7] was 2.34% (inactive); in assay [8], -5.08% (inactive).
As to `O=C(O)C1C2C=CC(O2)C1C(=O)NCc1ccc(Cl)cc1` (stereo not given), the viability in assay [1] was 107%; in assay [3] it was 107% (inactive); in assay [4], 105% (inactive); in assay [5], 104% (inactive); in assay [6] (setting [9]), 96.6%; in assay [6] (setting [10]) it was 104%. The Her2 level in assay [2] is 94.5% (inactive). Besides, the differential viability (reversal) in assay [6] (H69AR cells + 2 uM doxorubicin) is 7.33% (inactive). The inhibition in assay [7] is -5.87% (inactive); in assay [8], 2.58% (inactive).
